Test results: ChEMBL document CHEMBL4732041, “Sulfonium-based liposome-encapsulated antibiotics deliver a synergistic antibacterial activity” (RSC Med Chem, 2021)
≈ marks a conversion by molar mass, not a printed value. Where “and” joins values, the source holds several entries; their conditions need not be identical. Equal entries are not always repeated. Calls of active or inactive are those of the source. The calls are words filed in the database; no cut-off is given here.

Columns and labels:
Staphylococcus aureus [1] = experiment: Antibacterial activity against Staphylococcus aureus MTCC 96 incubated for 14 to 16 hrs by micro broth dilution method; type: functional; conditions: time 14-16 hrs
How it was run: (§1)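 Broth microdilution. E. coli and P. aeruginosa grown in LB, S. aureus in BHI, to mid-log phase at 37 °C with shaking. Cells washed and resuspended in PBS, then exposed to graded compound concentrations at 10^6 CFU/mL at 37 °C for 14–16 h. OD600 read. MIC is the lowest concentration with no visible growth or OD close to the bacteria-free control. Repeated thrice at the MIC.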

Pseudomonas aeruginosa [2] = experiment: Antibacterial activity against Pseudomonas aeruginosa MTCC 2488 incubated for 14 to 16 hrs by micro broth dilution method; type: functional; conditions: time 14-16 hrs; how it was run: as §1
Escherichia coli [3] = experiment: Antibacterial activity against Escherichia coli MTCC 1687 incubated for 14 to 16 hrs by micro broth dilution method; type: functional; conditions: time 14-16 hrs; how it was run: as §1
Staphylococcus aureus [4] = experiment: Antibacterial activity against methicillin resistant Staphylococcus aureus incubated for 14 to 16 hrs by micro broth dilution method; type: functional; conditions: time 14-16 hrs
How it was run: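 MRSA grown in BHI broth at 37 °C with shaking to mid-log phase, harvested, PBS-washed and resuspended in PBS; 10^6 CFU mL−1 incubated with serially varied compound concentrations at 37 °C for 14–16 h; OD600 read. MIC is the lowest concentration with no visible growth or OD near the bacteria-free control; repeated thrice.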

Pseudomonas aeruginosa [5] = experiment: Bactericidal activity against Pseudomonas aeruginosa MTCC 2488 incubated for 24 hrs by micro broth dilution method; type: functional
Escherichia coli [6] = experiment: Bactericidal activity against Escherichia coli MTCC 1687 incubated for 24 hrs by micro broth dilution method; type: functional
Staphylococcus aureus [7] = experiment: Bactericidal activity against methicillin resistant Staphylococcus aureus […] by micro broth dilution method; type: functional
HaCaT [8] = experiment: Cytotoxicity against human HaCaT cells up to 100 uM after 24 hrs by MTT assay; type: cell-based
Staphylococcus aureus [9] = experiment: Bactericidal activity against Staphylococcus aureus MTCC 96 […] by micro broth dilution method; type: functional
[10] = Hemolytic activity against human erythrocytes incubated for 1 hr by UV-vis spectroscopic method; type: ADME, cell-based, Erythrocyte
How it was run: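 Erythrocytes from fresh human blood spun at 1500 rpm for 10 min, PBS-washed, made to 5% haematocrit. Serial compound dilutions incubated with the cells for 1 h at 37 °C. Buffer served as negative control and 0.5% Triton X-100 as positive control. After centrifugation, supernatant absorbance read at 410 nm and % haemolysis computed against both controls.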

Pseudomonas aeruginosa [11] = experiment: Antibacterial activity against Pseudomonas aeruginosa after 24 hrs by microdilution method; type: functional
HaCaT [12] = experiment: Cytotoxicity against human HaCaT cells after 24 hrs by MTT assay; type: cell-based
Cell membrane [13] = experiment: Induction of membrane depolarization in Staphylococcus aureus MTCC 96 assessed as increase in fluorescence intensity at 0 to 4 uM by DiSC3-5 dye based fluorescence assay; type: subcellular; conditions: dose 0-4 µM
How it was run: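 Mid-log S. aureus MTCC 96 resuspended in 10 mM HEPES with 50 mM glucose and loaded with 0.4 μM (final) DiSC3(5) for 1 h. KCl added to 100 mM, 10 min wait, then compound at 0, 2 or 4 μM or 30 μM valinomycin as positive control. Fluorescence recorded at excitation 620 nm, emission 650 nm.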

Staphylococcus aureus [14] = experiment: Antibiofilm activity against Staphylococcus aureus MTCC 96 assessed as inhibition of biofilm formation incubated for overnight by crystal violet staining assay; type: functional, organism-based; conditions: dose 6.25-100 µM
How it was run: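 S. aureus MTCC 96 grown and exposed to compound as in the MIC assay, then incubated overnight. Planktonic cells removed, wells rinsed with PBS and air-dried. Stained with 1% (v/v) crystal violet for 20 min, dried, dye taken up in 95% ethanol, and absorbance read at 590 nm.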

Cell membrane [15] = experiment: Disruption of bacterial cell membrane in Staphylococcus aureus MTCC 96 assessed as increase in PI uptake by measuring increase in fluorescence intensity by PI dye based spectrofluorometric analysis; type: subcellular; conditions: time 1-3 hrs, TDE = time-dependent effect
How it was run: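 S. aureus MTCC 96 grown overnight and diluted in medium to 10^6 CFU/mL. Compound added, then incubated at 37 °C, 180 rpm. Samples taken at 1, 2 and 3 h, washed in PBS, stained with 30 μM PI for 30 min, washed again. Fluorescence read at excitation 535 nm, emission 617 nm.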

[16] = Aggregation property of the compound in aqueous medium assessed as formation of spherical aggregates by FE-TEM analysis; type: physicochemical; conditions: buffer
How it was run: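 Lipid aggregates prepared in PBS pH 7.4 by film hydration, not extruded, then diluted to half concentration. Applied to carbon-coated copper grid for 1 min, uranyl acetate stain, excess wicked off. Grid dried overnight at 30 °C and imaged by TEM at 200 kV.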

[17] = Drug release in PBS at pH 7.4 assessed as tetracyclin release incubated for 60 hours by fluorometric method; conditions: buffer, pH 7.4, 60 h
[18] = Therapeutic index, ratio of IC50 for human HaCaT to MIC for Staphylococcus aureus; type: toxicity; conditions: HaCaT cells
Escherichia coli [19] = experiment: Bactericidal activity against Escherichia coli MTCC 1687 assessed as fragmented cell morphology incubated for 5 hrs by FESEM analysis; type: functional, organism-based
How it was run: (§2)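 S. aureus MTCC 96 and E. coli MTCC 1687 harvested by centrifugation (5000 rpm, 5 min) and washed. Exposed to compound for 5 h alongside untreated control. Cells washed with water, drop-cast on foil, air-dried, mounted on carbon tape, gold double-coated, and imaged by FESEM.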

Staphylococcus aureus [20] = experiment: Bactericidal activity against Staphylococcus aureus MTCC 96 assessed as fragmented cell morphology incubated for 5 hrs by FESEM analysis; type: functional, organism-based; how it was run: as §2
[21] = Therapeutic index, ratio of IC50 for human HaCaT to MIC for Escherichia coli; type: toxicity; conditions: HaCaT cells, read-out: TI
[22] = Aggregation property of compound assessed as spherical aggregates size by dynamic light scattering analysis; type: physicochemical
How it was run: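 Chloroform stock dried to a film by rotary evaporation, hydrated overnight at 50 °C in PBS (137 mM NaCl, 2.7 mM KCl, 8 mM Na2HPO4, 2 mM KH2PO4, pH 7.4), then vortexed and intermittently sonicated to unilamellar vesicles. Hydrodynamic diameter and zeta potential measured by DLS at 25 °C in buffers of different pH.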

[23] = Drug release in PBS at pH 7.4 assessed as amoxicillin release incubated for 60 hours by fluorometric method; conditions: buffer, pH 7.4, 60 h
Staphylococcus aureus [24] = experiment: Bactericidal activity against Staphylococcus aureus assessed as membrane damage incubated for 5 hrs by cFDA-SE dye based fluorescence microscopic analysis; type: functional, organism-based
How it was run: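 S. aureus cultured and harvested, then exposed to compound (buffer-only control) for 5 h. Cells washed and diluted to 10^6 CFU/mL, stained separately with 30 μM PI or 10 μM cFDA-SE for 30 min, and viewed by fluorescence microscopy.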

Escherichia coli [25] = experiment: Synergistic antibacterial activity against Escherichia coli assessed as tetracyclin MIC encapsulated by compound; type: functional
How it was run: (§3)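 Antibiotic-loaded liposomes (film hydrated with tetracycline or amoxicillin in PBS, freeze–thaw, vortexing, unloaded drug removed by centrifugation) tested by the same broth microdilution protocol: mid-log cells in PBS at 10^6 CFU/mL, 37 °C, 14–16 h, OD600.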

Staphylococcus aureus [26] = experiment: Synergistic antibacterial activity against Staphylococcus aureus assessed as tetracyclin MIC encapsulated by compound; type: functional; how it was run: as §3
Escherichia coli [27] = experiment: Synergistic antibacterial activity against Escherichia coli assessed as amoxicillin MIC encapsulated by compound; type: functional; how it was run: as §3
Staphylococcus aureus [28] = experiment: Synergistic antibacterial activity against Staphylococcus aureus assessed as amoxicillin MIC encapsulated by compound; type: functional; how it was run: as §3
[29] = Solubility of compound in PBS at pH 7.4; type: physicochemical; conditions: buffer

Compound	MIC (Staphylococcus aureus [1]) [µM]	MIC (Pseudomonas aeruginosa [2]) [µM]	MIC (Escherichia coli [3]) [µM]	MIC (Staphylococcus aureus [4]) [µM]	MIC (Pseudomonas aeruginosa [11])	other results
CCCCCCCCCCCCSCc1cc(CN=[N+]=[N-])cc(CSCCCCCCCCCCCC)c1	> 100	> 100	> 100	> 100	–	–
CCCCCCCCCCCCSCc1cc(CSCCCCCCCCCCCC)cc(C[n+]2ccccc2)c1	> 100	> 100	> 100	> 100	–	–
CCCCCCCCCCCC[S+](C)Cc1cc(Cn2cc(CS(=O)(=O)O)nn2)cc(C[S+](C)CCCCCCCCCCCC)c1.F[B-](F)(F)F.F[B-](F)(F)F (stereo unspecified)	10	25	12	25	–	MBC (Pseudomonas aeruginosa [5]): 50 µM; MBC (Escherichia coli [6]): 20 µM; MBC (Staphylococcus aureus [7]): > 100 µM; Activity (HaCaT [8]): Non-Toxic; MBC (Staphylococcus aureus [9]): 12.5 µM; HC50 at 1 h [10]: 35 µM
CCCCCCCCN=c1ccn(CCCCCCCCCCn2ccc(=NCCCCCCCC)cc2)cc1.Cl.Cl [OCTENIDINE HYDROCHLORIDE]	–	–	–	–	6.25 µM and 3.9 µg/mL	–
CCCCCCCCCCCC[S+](C)Cc1cc(C[n+]2ccccc2)cc(C[S+](C)CCCCCCCCCCCC)c1.F[B-](F)(F)F.F[B-](F)(F)F.F[B-](F)(F)F (stereo unspecified)	6.3	12	7.5	6.3	–	IC50 (HaCaT [12]): 27 µM; Activity (Cell membrane [13]): Active; MBC (Pseudomonas aeruginosa [5]): 24 µM; Activity (Staphylococcus aureus [14]): Dose-dependent effect; Activity (Cell membrane [15]): Tde; MBC (Escherichia coli [6]): 10 µM; MBC (Staphylococcus aureus [7]): 12.5 µM; Activity [16]: Active; Activity [17]: 40%; selectivity ratio [18]: 4.3; Activity (Escherichia coli [19]): Active; Activity (Staphylococcus aureus [20]): Active; selectivity ratio [21]: 3.6; MBC (Staphylococcus aureus [9]): 12.5 µM; HC50 at 1 h [10]: 29 µM; Activity [22]: 270 nm; Activity [23]: 60%; Activity (Staphylococcus aureus [24]): Active
N=C(NCCCCCCNC(=N)NC(=N)Nc1ccc(Cl)cc1)NC(=N)Nc1ccc(Cl)cc1.O=C(O)[C@H](O)[C@@H](O)[C@H](O)[C@H](O)CO	–	–	–	–	15.6 µg/mL and 30.9 µM	–
CCCCCCCCCCCCC[N+](C)(C)Cc1ccccc1.[Cl-] [BENZALKONIUM CHLORIDE]	–	–	–	–	32 µg/mL	–
CN(C)[C@@H]1C(O)=C(C(N)=O)C(=O)[C@@]2(O)C(O)=C3C(=O)c4c(O)cccc4[C@@](C)(O)[C@H]3C[C@@H]12 [TETRACYCLINE]	4.2 (≈ 1.87 µg/mL)	14 (≈ 6.22 µg/mL)	8.5 (≈ 3.78 µg/mL)	> 100	–	IC50 (HaCaT [12]): 8 µM; MIC (Escherichia coli [25]): 2 µM; MIC (Staphylococcus aureus [26]): 0.7 µM
CCSCc1cc(CSCC)cc(C[n+]2ccccc2)c1	> 100	> 100	> 100	> 100	–	–
CCCCCCCCCCCCSCc1cc(CSCCCCCCCCCCCC)cc(Cn2cc(CS(=O)(=O)O)nn2)c1	> 100	> 100	> 100	> 100	–	–
CC1(C)S[C@@H]2[C@H](NC(=O)[C@H](N)c3ccc(O)cc3)C(=O)N2[C@H]1C(=O)O [AMOXICILLIN]	6.8 (≈ 2.48 µg/mL)	4.3 (≈ 1.57 µg/mL)	11 (≈ 4.02 µg/mL)	> 50	–	IC50 (HaCaT [12]): 29.4 µM; MIC (Escherichia coli [27]): 1.7 µM; MIC (Staphylococcus aureus [28]): 1.2 µM
Oc1cc(Cl)ccc1Oc1ccc(Cl)cc1Cl [TRICLOSAN]	–	–	–	–	> 512 µg/mL	–
CC[S+](C)Cc1cc(C[n+]2ccccc2)cc(C[S+](C)CC)c1.F[B-](F)(F)F.F[B-](F)(F)F.F[B-](F)(F)F (stereo unspecified)	> 100	> 100	> 100	> 100	–	solubility [29]: Soluble
